In PMC6585766 (Clinical Pharmacology in Drug Development, 2018):
Entries after “also recorded” stand apart in the source; their conditions may differ. Read-outs that look alike come from different tables or passages of the source.

Key:
[1] = assay type: in vivo, human; conditions: for AUC / AUC(0-inf) / Cmax / half-life / Tmax: human, plasma, po, 4 mg; for AUC / AUC(0-inf) / Cmax / Tmax / CL/F / AUC0‐t, Ratio (%) of Geometric Mean (Impaired vs Healthy) / AUC, Ratio (%) of Geometric Mean (Impaired vs Healthy) / Cmax, Ratio (%) of Geometric Mean (Impaired vs Healthy) / tmax, Median Difference (Impaired– Healthy): single oral 4-mg dose; for AUC(0-inf): AUC (time 0 extrapolated to infinity); for half-life: t1/2, single oral 4-mg dose; for AUC0‐t, Ratio (%) of Geometric Mean (Impaired vs Healthy) / AUC, Ratio (%) of Geometric Mean (Impaired vs Healthy) / Cmax, Ratio (%) of Geometric Mean (Impaired vs Healthy): ANOVA; for tmax, Median Difference (Impaired– Healthy): nonparametric method
Method in brief: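 Male subjects (8 per group: healthy, mild, moderate, severe hepatic impairment) received a single oral 4-mg dose. Water was withheld from 60 min pre-dose to 2 h post-dose, food until at least 4 h post-dose, and CYP1A2/CYP3A modulators from 14 days prior. Plasma was sampled pre-dose to 48 h and assayed by validated LC-MS/MS. Noncompartmental parameters used actual sampling times. ANOVA (group as fixed effect) gave geometric mean ratios with 90% CI versus matched healthy subjects.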

[2] = Safety assessment; assay type: in vivo, human; conditions: single oral 4-mg dose
Method in brief: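 Open-label, multicentre study in male subjects (healthy, mild, moderate or severe hepatic impairment) given a single oral 4-mg dose. Adverse events were recorded from consent through a follow-up telephone call 7 ± 1 days after dosing, plus any reported within 28 days. Physical exams, vital signs, 12-lead ECGs and clinical laboratory tests were also done. TEAEs were tabulated by system organ class and preferred term, each subject counted once per event.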

[3] = human, cited from earlier work
[4] = fed vs fasted; ref data on file; cited from earlier work
[5] = heavy smokers (approximately 25 cigarettes per day); ref data on file; cited from earlier work
[6] = cited from earlier work
[7] = patients with relapsed and refractory multiple myeloma; cited from earlier work
[8] = administered during the period of organogenesis; no reference given; cited from earlier work
[9] = group 1 healthy subjects, n = 8, arithmetic mean (SD)
[10] = group 2 severe hepatic impairment, n = 8, arithmetic mean (SD)
[11] = group 3 moderate hepatic impairment, n = 8, arithmetic mean (SD)
[12] = group 4 mild hepatic impairment, n = 8, arithmetic mean (SD)
[13] = severe hepatic impairment group, 1 subject

Nc1cccc2c1C(=O)N(C1CCC(=O)NC1=O)C2=O (centres unmarked) [Pomalidomide]
AUC ([1]; AUC0‐t, Geometric Mean, healthy, N = 8): 481 ng·h/mL
AUC ([1]; AUC0‐t, Geometric Mean, mild hepatic impairment, N = 8): 693 ng·h/mL
AUC ([1]; AUC0‐t, Geometric Mean, moderate hepatic impairment, N = 8): 725 ng·h/mL
AUC ([1]; AUC0‐t, Geometric Mean, severe hepatic impairment, N = 8): 762 ng·h/mL
AUC ([1]; AUC0‐t, group 1 healthy subjects, n = 8, arithmetic mean (SD)): 493 ng·h/mL
AUC ([1]; AUC0‐t, group 2 severe hepatic impairment, n = 8, arithmetic mean (SD)): 822 ng·h/mL
AUC ([1]; AUC0‐t, group 3 moderate hepatic impairment, n = 8, arithmetic mean (SD)): 764 ng·h/mL
AUC ([1]; AUC0‐t, group 4 mild hepatic impairment, n = 8, arithmetic mean (SD)): 728 ng·h/mL
AUC(0-inf) [1, 9]: 498 ng·h/mL
AUC(0-inf) [1, 10]: 908 ng·h/mL
AUC(0-inf) [1, 11]: 810 ng·h/mL
AUC(0-inf) [1, 12]: 787 ng·h/mL
AUC ([1]; AUC, Geometric Mean, healthy, N = 8): 486 ng·h/mL
AUC ([1]; AUC, Geometric Mean, mild hepatic impairment, N = 8): 734 ng·h/mL
AUC ([1]; AUC, Geometric Mean, moderate hepatic impairment, N = 8): 764 ng·h/mL
AUC ([1]; AUC, Geometric Mean, severe hepatic impairment, N = 8): 833 ng·h/mL
Cmax ([1]; Geometric Mean, healthy, N = 8): 59.2 ng/mL
Cmax ([1]; Geometric Mean, mild hepatic impairment, N = 8): 55.8 ng/mL
Cmax ([1]; Geometric Mean, moderate hepatic impairment, N = 8): 56.2 ng/mL
Cmax ([1]; Geometric Mean, severe hepatic impairment, N = 8): 44.9 ng/mL
Cmax [1, 10]: 49.1 ng/mL
Cmax [1, 12]: 56.2 ng/mL
half-life [1, 10]: 12.7 h
half-life [1, 11]: 10.1 h
half-life [1, 12]: 10.3 h
Tmax ([1]; Geometric Mean, healthy, N = 8, Table 4): 1.5 h
Tmax ([1]; Geometric Mean, mild hepatic impairment, N = 8, Table 4): 2.25 h
Tmax ([1]; Geometric Mean, moderate hepatic impairment, N = 8, Table 4): 2.38 h
Tmax ([1]; Geometric Mean, severe hepatic impairment, N = 8, Table 4): 2.5 h
Tmax ([1]; group 1 healthy subjects, n = 8, median (min, max)): 1.5 h
Tmax ([1]; group 2 severe hepatic impairment, n = 8, median (min, max)): 2.5 h
Tmax ([1]; group 3 moderate hepatic impairment, n = 8, median (min, max)): 2.25 h
Tmax ([1]; group 4 mild hepatic impairment, n = 8, median (min, max)): 2 h
increase of pomalidomide exposure ([1]; mild hepatic impairment vs healthy): approximately 50%
increase of pomalidomide exposure ([1]; moderate hepatic impairment vs healthy): approximately 60%
increase of pomalidomide exposure ([1]; severe hepatic impairment vs healthy): approximately 70%
CL/F [1, 9]: 8.4 (1.9) L/h
CL/F [1, 10]: 5.4 (3.3) L/h
CL/F [1, 11]: 5.6 (2.6) L/h
CL/F [1, 12]: 5.8 (2.2) L/h
AUC0‐t, Ratio (%) of Geometric Mean (Impaired vs Healthy) ([1]; mild vs healthy): 143.9%
AUC, Ratio (%) of Geometric Mean (Impaired vs Healthy) ([1]; mild vs healthy): 151.2%
Cmax, Ratio (%) of Geometric Mean (Impaired vs Healthy) ([1]; mild vs healthy): 94.2%
tmax, Median Difference (Impaired– Healthy) ([1]; mild vs healthy): 1.0 h
AUC0‐t, Ratio (%) of Geometric Mean (Impaired vs Healthy) ([1]; moderate vs healthy): 150.6%
AUC, Ratio (%) of Geometric Mean (Impaired vs Healthy) ([1]; moderate vs healthy): 157.5%
Cmax, Ratio (%) of Geometric Mean (Impaired vs Healthy) ([1]; moderate vs healthy): 94.8%
tmax, Median Difference (Impaired– Healthy) ([1]; moderate vs healthy): 1.0 h
AUC0‐t, Ratio (%) of Geometric Mean (Impaired vs Healthy) ([1]; severe vs healthy): 158.4%
AUC, Ratio (%) of Geometric Mean (Impaired vs Healthy) ([1]; severe vs healthy): 171.5%
Cmax, Ratio (%) of Geometric Mean (Impaired vs Healthy) ([1]; severe vs healthy): 75.8%
tmax, Median Difference (Impaired– Healthy) ([1]; severe vs healthy): 0.75 h
total number of TEAEs ([2]; all 32 subjects): 8
clinically significant clinical laboratory, vital sign, or ECG results ([2]; all subjects): No subject had a clinical laboratory, vital sign, or ECG result that was considered clinically significant or reported as a TEAE
deaths, SAEs, TEAEs leading to discontinuation ([2]; all subjects): No deaths, SAEs, or TEAEs leading to discontinuation were reported; also recorded: No deaths or other SAEs were reported and no subjects were discontinued; also recorded: no deaths and no subject discontinued due to a TEAE
severity of TEAEs ([2]; all subjects): All TEAEs were mild in severity except for 1 subject in the moderate hepatic impairment group with the moderate TEAE of bronchitis
TEAEs reported ([2]; healthy subjects): No TEAEs
safety and tolerability ([2]; healthy subjects and subjects with severe, moderate, or mild hepatic impairment): safe and well tolerated
subjects reporting at least 1 TEAE related to pomalidomide ([2]; mild hepatic impairment group, 2 subjects): 25.0%
subjects reporting TEAEs ([2]; mild hepatic impairment group, 4 subjects): 50.0%
subjects reporting TEAEs ([2]; moderate hepatic impairment group, 1 subject): 12.5%
subjects reporting at least 1 TEAE related to pomalidomide ([2]; overall, 3 subjects (diarrhea, nausea, headache, flushing)): 9.4%
subjects reporting TEAEs ([2]; overall, 6 of 32 subjects): 18.8%
subjects reporting TEAEs [2, 13]: 12.5%
subjects reporting at least 1 TEAE related to pomalidomide [2, 13]: 12.5%
clearance pathway: CYP–mediated hydroxylation with subsequent glucuronidation [3]: 43 % of the dose
unchanged pomalidomide in urine [3]: 2.2 % of the dose
total [14C]‐radioactivity recovered in feces ([3]; oral): 15.5%
total [14C]‐radioactivity recovered in urine ([3]; oral): 72.8%
recovery of total [14C]‐radioactivity ([3]; oral, urine plus feces): approximately 88 % of the administered dose
unchanged pomalidomide in feces ([3]; samples collected during the 96‐hour postdose period): 7.7 % of the dose
clearance pathway: excretion of unchanged drug ([3]; share of the dose): 10%
clearance pathway: glutarimide ring hydrolysis ([3]; share of the dose): 25%
decrease of AUC by food [4]: 8%
AUC lower in heavy smokers than in nonsmokers [5]: 30%
Cmax higher in heavy smokers than in nonsmokers [5]: 14.4%
effect on exposure of pomalidomide ([6]; co‐administration of a strong CYP1A2 inhibitor in the presence of a strong CYP3A inhibitor): approximately doubled
effect on exposure to pomalidomide ([6]; co‐administration of a strong CYP3A inhibitor or inducer or a P‐glycoprotein inhibitor): no clinically relevant effect
nonrenal routes as share of pomalidomide total body clearance [7]: approximately 70%
teratogenicity [8]: teratogenic
